The results in this text go back to ChEMBL document CHEMBL1153277 (Bioorg Med Chem Lett, 2009).

The structures appear in SMILES notation.

The target of series [1] is Neuronal acetylcholine receptor subunit alpha-7 (Homo sapiens, UniProt P36544). Put plainly: Agonist activity at human recombinant alpha7 nAChR expressed in rat GH3 cells by calcium influx assay. Type of series: functional, cell-based. An outline of the steps:
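GH3 cells recombinantly expressing human α7 nAChR; agonist activity. Each compound run in duplicate. EC50 taken from individual 8-point concentration-response curves and expressed as pEC50, with Emax given in %.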

The species named for series [2] is Homo sapiens. In words: Selectivity for human alpha3beta4 nAChR over human alpha7 nAChR.
The species named for series [3] is Homo sapiens. Put plainly: Selectivity for human alpha-1-beta-1-gamma-delta nAChR over human alpha7 nAChR.
Series [4] relates to Brain. In words: Drug level in DBA/2 mouse brain at 30 umol/kg, po after 1 hr. It counts as ADME, organism-based. The conditions noted are these: in vivo. The gist of the method:
(§1)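 Mice (n = 6) dosed 30 µmol/kg po. Brain and plasma levels measured at 1 h and 4 h after dosing, reported as pmol/g.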

Series [5] relates to Mus musculus. In words: Plasma concentration in DBA/2 mouse at 30 umol/kg, po after 1 hr. Type of series: ADME, organism-based. The conditions noted are these: in vivo. An outline of the steps:
as §1

The species named for series [6] is Homo sapiens. In words: Selectivity for human 5HT3 receptor over human alpha7 nAChR.
Series [7] has as its target Neuronal acetylcholine receptor; alpha3/beta4 (Homo sapiens, UniProt P30926+P32297). Put plainly: Antagonist activity at human alpha3beta4 nAChR expressed in HEK293 cells by calcium influx assay. It counts as functional, cell-based.
The target in series [8] is Neuronal acetylcholine receptor; alpha4/beta2 (Homo sapiens, UniProt P17787+P43681). Put plainly: Antagonist activity at human alpha4beta2 nAChR expressed in HEK293 cells by calcium influx assay. It counts as functional, cell-based.
A short description of series [9]: Metabolic stability in mouse liver microsomes assessed as hepatic extraction ratio. It counts as ADME, Microsome. To be noted: read-out: Activity. An outline of the steps: (§2)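 Compound incubated with mouse or human liver microsomes. In vitro hepatic extraction ratio reported as % compound depleted at the end of the experiment; half-life also given.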
In series [10] the test system is Mus musculus. In words: Plasma concentration in DBA/2 mouse at 30 umol/kg, po after 4 hrs. Type of series: ADME, organism-based. To be noted: in vivo. An outline of the steps:
as §1

For series [11], the target named is T1, 5-hydroxytryptamine receptor 3A (Homo sapiens, UniProt P46098).
T1 sequence (P46098 whole entry): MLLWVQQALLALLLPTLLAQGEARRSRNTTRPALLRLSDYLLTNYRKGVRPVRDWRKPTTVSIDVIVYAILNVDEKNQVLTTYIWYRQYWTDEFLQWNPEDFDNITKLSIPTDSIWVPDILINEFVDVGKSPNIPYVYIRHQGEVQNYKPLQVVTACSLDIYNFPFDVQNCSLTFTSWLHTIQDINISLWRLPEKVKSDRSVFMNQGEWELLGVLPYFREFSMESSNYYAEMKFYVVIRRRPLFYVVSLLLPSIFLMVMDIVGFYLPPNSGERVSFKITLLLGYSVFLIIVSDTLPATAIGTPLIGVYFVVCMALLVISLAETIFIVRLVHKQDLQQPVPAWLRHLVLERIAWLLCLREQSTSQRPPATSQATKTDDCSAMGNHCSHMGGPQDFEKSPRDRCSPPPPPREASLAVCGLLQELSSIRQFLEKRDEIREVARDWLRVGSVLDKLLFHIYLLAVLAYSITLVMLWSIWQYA
Put plainly: Antagonist activity at human 5HT3 receptor by calcium influx assay. It counts as functional.

Series [12] deals with Acetylcholine receptor; alpha1/beta1/delta/gamma (Homo sapiens, UniProt P02708+P07510+P11230+Q07001). In words: Antagonist activity at human alpha-1-beta-1-gamma-delta nAChR expressed in human TE671 cells by calcium influx assay. It counts as functional, cell-based, TE-671.
Series [13] is filed under the species Homo sapiens. Put plainly: Selectivity for human alpha4beta2 nAChR over human alpha7 nAChR.
Series [14] has as its system Brain. In words: Drug level in DBA/2 mouse brain at 30 umol/kg, po after 4 hrs. To be noted: in vivo. It counts as ADME, organism-based. An outline of the steps: as §1
Series [15] is described as follows: Metabolic stability in human liver microsomes assessed as hepatic extraction ratio. Type of series: ADME, Microsome. To be noted: read-out: Activity. The gist of the method:
as §2

The nature of series [16]: Octanol-water partition coefficient, log P of the compound. Type of series: physicochemical.

Sequence of Neuronal acetylcholine receptor; alpha4/beta2 (P17787 whole entry): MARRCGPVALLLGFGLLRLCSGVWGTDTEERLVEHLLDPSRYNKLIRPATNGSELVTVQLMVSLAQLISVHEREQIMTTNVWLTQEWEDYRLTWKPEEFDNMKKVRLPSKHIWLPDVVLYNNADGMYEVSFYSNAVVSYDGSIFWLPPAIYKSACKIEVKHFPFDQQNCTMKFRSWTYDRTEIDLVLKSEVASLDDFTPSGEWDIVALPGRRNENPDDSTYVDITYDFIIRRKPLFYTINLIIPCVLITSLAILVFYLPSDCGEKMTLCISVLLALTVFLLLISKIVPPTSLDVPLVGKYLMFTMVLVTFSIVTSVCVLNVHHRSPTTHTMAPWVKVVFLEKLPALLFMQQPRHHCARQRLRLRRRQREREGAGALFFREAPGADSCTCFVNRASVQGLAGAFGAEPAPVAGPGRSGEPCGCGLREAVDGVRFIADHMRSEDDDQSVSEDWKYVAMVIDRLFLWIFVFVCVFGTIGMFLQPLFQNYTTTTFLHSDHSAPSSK
Sequence of Neuronal acetylcholine receptor; alpha4/beta2 (P43681 whole entry): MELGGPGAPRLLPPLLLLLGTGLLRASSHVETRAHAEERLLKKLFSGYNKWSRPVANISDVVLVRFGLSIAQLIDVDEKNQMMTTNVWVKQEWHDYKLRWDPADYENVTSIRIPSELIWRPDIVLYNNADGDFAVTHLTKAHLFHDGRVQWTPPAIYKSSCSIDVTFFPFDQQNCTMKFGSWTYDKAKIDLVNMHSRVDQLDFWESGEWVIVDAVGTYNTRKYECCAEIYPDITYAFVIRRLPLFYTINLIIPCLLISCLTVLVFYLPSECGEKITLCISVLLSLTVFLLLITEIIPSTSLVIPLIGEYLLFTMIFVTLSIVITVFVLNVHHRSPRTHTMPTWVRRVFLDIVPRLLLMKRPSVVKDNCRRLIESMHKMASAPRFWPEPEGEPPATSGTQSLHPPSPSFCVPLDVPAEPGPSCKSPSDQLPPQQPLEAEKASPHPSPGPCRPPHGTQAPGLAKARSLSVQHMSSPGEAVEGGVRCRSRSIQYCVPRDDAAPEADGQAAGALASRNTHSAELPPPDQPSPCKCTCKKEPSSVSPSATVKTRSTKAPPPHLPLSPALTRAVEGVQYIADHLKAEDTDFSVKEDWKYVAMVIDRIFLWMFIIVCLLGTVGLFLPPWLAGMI
Sequence of Neuronal acetylcholine receptor subunit alpha-7 (P36544 whole entry): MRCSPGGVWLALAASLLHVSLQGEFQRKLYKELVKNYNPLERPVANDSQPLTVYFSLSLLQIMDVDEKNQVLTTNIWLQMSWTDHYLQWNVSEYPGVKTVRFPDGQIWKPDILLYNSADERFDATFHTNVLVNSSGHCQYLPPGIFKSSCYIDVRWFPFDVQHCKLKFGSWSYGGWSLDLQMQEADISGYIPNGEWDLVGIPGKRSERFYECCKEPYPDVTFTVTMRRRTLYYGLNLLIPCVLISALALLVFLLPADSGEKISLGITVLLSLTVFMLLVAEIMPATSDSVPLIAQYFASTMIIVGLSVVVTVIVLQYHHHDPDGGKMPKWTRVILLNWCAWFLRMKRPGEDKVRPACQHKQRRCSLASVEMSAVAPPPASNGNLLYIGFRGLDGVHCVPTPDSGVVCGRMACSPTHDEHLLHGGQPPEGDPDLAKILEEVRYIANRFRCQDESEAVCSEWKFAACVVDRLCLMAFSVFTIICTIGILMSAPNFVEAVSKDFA
Sequence of Neuronal acetylcholine receptor; alpha3/beta4 (P30926 whole entry): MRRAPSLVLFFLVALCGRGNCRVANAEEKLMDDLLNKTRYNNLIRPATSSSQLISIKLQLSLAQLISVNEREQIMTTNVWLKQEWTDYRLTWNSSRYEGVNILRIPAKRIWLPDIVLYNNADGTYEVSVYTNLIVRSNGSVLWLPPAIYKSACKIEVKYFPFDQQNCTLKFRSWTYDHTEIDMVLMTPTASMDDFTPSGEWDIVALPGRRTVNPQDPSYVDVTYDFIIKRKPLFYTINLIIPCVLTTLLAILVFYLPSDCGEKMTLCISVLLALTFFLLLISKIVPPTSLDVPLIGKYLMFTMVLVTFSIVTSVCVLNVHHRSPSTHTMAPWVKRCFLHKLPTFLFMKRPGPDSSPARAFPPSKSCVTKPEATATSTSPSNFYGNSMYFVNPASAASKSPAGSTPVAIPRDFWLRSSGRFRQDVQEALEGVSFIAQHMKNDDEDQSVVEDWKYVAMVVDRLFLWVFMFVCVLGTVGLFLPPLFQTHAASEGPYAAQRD
Sequence of Neuronal acetylcholine receptor; alpha3/beta4 (P32297 whole entry): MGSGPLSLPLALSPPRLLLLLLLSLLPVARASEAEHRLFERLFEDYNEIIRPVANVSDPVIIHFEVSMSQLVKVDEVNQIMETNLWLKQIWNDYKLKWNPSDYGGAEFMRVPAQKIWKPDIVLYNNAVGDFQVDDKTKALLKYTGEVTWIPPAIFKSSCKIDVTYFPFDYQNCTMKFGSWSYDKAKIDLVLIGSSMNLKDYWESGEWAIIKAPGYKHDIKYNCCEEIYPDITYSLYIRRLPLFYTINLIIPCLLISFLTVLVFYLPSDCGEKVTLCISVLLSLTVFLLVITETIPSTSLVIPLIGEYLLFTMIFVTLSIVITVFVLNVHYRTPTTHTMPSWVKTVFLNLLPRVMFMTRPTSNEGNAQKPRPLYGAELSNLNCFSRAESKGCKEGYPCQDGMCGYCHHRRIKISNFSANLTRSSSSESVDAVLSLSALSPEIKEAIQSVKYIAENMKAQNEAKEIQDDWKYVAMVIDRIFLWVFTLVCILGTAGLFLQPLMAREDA
Sequence of Acetylcholine receptor; alpha1/beta1/delta/gamma (P02708 whole entry): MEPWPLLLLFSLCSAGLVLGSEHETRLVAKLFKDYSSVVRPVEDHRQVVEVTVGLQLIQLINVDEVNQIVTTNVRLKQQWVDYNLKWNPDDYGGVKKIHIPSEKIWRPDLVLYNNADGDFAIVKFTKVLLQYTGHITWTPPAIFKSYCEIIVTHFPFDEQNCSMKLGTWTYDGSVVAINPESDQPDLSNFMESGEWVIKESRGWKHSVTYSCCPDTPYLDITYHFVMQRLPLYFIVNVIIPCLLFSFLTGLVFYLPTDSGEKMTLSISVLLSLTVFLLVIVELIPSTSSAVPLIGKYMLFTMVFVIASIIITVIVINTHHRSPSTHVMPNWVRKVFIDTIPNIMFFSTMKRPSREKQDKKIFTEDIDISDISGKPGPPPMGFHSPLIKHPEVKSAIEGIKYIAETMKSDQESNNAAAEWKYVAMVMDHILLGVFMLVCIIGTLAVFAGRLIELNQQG
Sequence of Acetylcholine receptor; alpha1/beta1/delta/gamma (P07510 whole entry): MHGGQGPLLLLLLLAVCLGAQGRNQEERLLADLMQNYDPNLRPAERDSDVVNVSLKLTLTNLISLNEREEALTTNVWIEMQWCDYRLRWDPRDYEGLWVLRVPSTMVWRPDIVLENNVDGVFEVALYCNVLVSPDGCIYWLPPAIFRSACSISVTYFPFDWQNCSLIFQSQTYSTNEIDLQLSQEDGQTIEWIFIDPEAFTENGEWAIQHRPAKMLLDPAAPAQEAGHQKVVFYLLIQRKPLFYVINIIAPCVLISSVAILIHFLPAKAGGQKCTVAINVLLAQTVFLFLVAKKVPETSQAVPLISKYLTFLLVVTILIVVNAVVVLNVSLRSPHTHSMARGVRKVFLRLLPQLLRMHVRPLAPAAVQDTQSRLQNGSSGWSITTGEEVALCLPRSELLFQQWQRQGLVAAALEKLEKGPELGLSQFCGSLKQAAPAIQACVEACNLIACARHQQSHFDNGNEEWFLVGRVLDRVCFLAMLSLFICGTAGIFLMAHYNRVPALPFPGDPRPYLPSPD
Sequence of Acetylcholine receptor; alpha1/beta1/delta/gamma (P11230 whole entry): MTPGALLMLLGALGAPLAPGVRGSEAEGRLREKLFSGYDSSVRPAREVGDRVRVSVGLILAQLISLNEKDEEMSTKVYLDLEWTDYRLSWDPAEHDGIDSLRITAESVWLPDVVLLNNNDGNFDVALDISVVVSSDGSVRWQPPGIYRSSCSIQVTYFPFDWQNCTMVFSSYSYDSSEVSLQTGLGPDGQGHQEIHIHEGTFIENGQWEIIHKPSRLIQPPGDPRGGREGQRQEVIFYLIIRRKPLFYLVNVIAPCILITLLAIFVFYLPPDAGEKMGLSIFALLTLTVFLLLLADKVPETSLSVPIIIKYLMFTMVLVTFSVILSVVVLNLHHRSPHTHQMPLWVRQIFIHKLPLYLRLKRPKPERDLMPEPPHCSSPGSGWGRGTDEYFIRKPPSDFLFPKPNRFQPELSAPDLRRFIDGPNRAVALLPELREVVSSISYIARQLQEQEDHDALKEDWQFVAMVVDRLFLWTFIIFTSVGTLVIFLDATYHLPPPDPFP
Sequence of Acetylcholine receptor; alpha1/beta1/delta/gamma (Q07001 whole entry): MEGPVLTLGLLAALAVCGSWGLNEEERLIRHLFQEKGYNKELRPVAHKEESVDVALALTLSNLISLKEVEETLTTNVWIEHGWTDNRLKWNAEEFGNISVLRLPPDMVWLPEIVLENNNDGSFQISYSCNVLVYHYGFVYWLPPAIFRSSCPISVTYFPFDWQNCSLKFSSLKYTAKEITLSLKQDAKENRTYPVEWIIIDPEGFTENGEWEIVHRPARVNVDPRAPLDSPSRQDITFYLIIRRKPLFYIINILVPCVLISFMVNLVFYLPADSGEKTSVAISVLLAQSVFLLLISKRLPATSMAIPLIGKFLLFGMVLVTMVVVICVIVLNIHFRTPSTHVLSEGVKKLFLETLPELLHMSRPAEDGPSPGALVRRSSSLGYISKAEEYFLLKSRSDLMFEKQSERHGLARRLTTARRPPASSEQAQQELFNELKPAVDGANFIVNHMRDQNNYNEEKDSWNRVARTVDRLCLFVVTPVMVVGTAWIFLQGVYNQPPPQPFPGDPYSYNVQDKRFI

Consider `CN1C(=O)[C@@H](CN2CCCCC2)C[C@H]1c1ccc(C2CCCCC2)cc1` (relative stereo), for which, in series [1], the EC50 was 0.316 µM and the Emax was 60%.
The matching figures for `Cc1cc([C@@H]2C[C@H](CN3CCCCC3)C(=O)N2C)sc1-c1ccccc1Cl` (relative stereo): 0.631 µM and 81%.
In the case of `COc1ccc([C@@H]2C[C@H](CN3CCCCC3)C(=O)N2C)cc1` (relative stereo), in series [1], the EC50 was 1.26 µM and the Emax came out at 124%.
The like results for `CN1C(=O)[C@@H](CN2CCCCC2)C[C@H]1c1ccc(Br)cc1` (relative stereo) were, in that order, 0.631 µM and 89%.
With `CN1CCC[C@H]1c1cccnc1`, the Emax in [1] amounted to 100%.
For the molecule `CN1C(=O)[C@@H](CN2CCCCC2)C[C@H]1c1cnc(-c2ccccc2Cl)s1` (relative stereo), the Ratio in series [2] worked out at 14. In [1], the EC50 was 0.0251 µM and the Emax amounted to 89%.
Turning to `CN1C(=O)[C@@H](CN2CCCCC2)C[C@H]1c1cccc(Cl)c1` (relative stereo), in [1], the half-maximal effective concentration (EC50) is 1 µM and the maximal effect (Emax) was 102%.
On to `Cc1ccccc1C#C[C@@H]1C[C@H](CN2CCCCC2)C(=O)N1C` (relative stereo), for which the Ratio in series [2] was 104. In addition, in series [1], the EC50 is 0.0158 µM and the Emax turned out to be 83%.
`COc1ccccc1[C@@H]1C[C@H](CN2CCCCC2)C(=O)N1C` (relative stereo): in series [1], the EC50 was 1.26 µM and the Emax turned out to be 107%.
`CN1C(=O)[C@@H](CN2CCCCCC2)C[C@H]1c1ccccc1Cl` (relative stereo): in series [1], the EC50 was 2 µM and the maximal effect (Emax) came out at 82%.
The like results for `COc1ccc(/C=C2\CCCN=C2c2cccnc2)c(OC)c1` [GTS-21] were, in that order, 2 µM and 71%.
In the case of `O=C1NC[C@@]2(CN3CCC2CC3)O1`, in series [1], the half-maximal effective concentration (EC50) is 0.398 µM and the Emax amounted to 104%.
As to `CN1C(=O)[C@@H](CN2CCCCC2)C[C@H]1c1ccc(-c2ccccc2Cl)cc1` (relative stereo), the Ratio in series [2] amounted to 3. For the same molecule, in series [1], the EC50 was 0.126 µM and the Emax turned out to be 62%.
Take `Clc1ccc([C@@H]2C[C@H]3CC[C@@H]2N3)cn1` [(+)-EPIBATIDINE]: in series [1], the EC50 was 0.0398 µM and the Emax was 100%.
Regarding `CN1C(=O)[C@@H](CN2CCCCC2)C[C@H]1c1nc(-c2ccccc2Cl)c[nH]1` (relative stereo), in [1], the EC50 was 1.26 µM and the Emax amounted to 61%.
Consider `CN1C(=O)[C@@H](CN2CCCCC2)C[C@H]1C#Cc1ccc2occc2c1` (relative stereo), for which the Ratio was found to be 123 in [2], 17000 in series [3], 17000 in series [6] and 660 in series [13]. For the same molecule, the Drug uptake in [4] worked out at 6533 pmol/g; in series [14] it was 3676 pmol/g. Further, the Cp in [5] was found to be 1001 pmol/g; in series [10] it was 544 pmol/g. Moreover, the IC50 in [7] is 0.794 µM; in series [8], 5.01 µM; in series [11], 100 µM; in series [12], 100 µM. Further, the hepatic extraction ratio in [9] is 0.67; in series [15] it was 0.68. The EC50 in series [1] is 0.00794 µM. For the same molecule, in [1], the Emax is 90%. In addition, the logP in series [16] was 3.9.
Turning to `CN1C(=O)[C@@H](CN2CCCCC2)C[C@H]1c1ccc(-c2ccccc2F)cc1` (relative stereo), in series [1], the 50% effective concentration (EC50) is 0.316 µM and the Emax is 47%.
On to `CN1C(=O)[C@@H](CN2CCCCC2)C[C@H]1C#Cc1ccccc1Cl`, for which, in [2], the Ratio was determined as 52. In [1], the half-maximal effective concentration (EC50) was 0.0251 µM and the maximum response (Emax) came to 89%.
In the case of `COc1cccc([C@@H]2C[C@H](CN3CCCCC3)C(=O)N2C)c1` (relative stereo), in series [1], the EC50 was 1.26 µM and the maximum response (Emax) worked out at 128%.
In the case of `CN1C(=O)[C@@H](CN2CCCCC2)C[C@H]1c1ccc(Cl)cc1` (relative stereo), in [1], the EC50 is 1 µM and the Emax is 110%.
`CN1C(=O)[C@@H](CN2CCCCC2)C[C@H]1c1nc(-c2ccccc2Cl)cn1C` (relative stereo): in series [1], the EC50 was 0.631 µM and the Emax turned out to be 47%.
`CN1C(=O)[C@@H](CN2CCCCC2)C[C@H]1C#Cc1ccc2c(c1)CCO2` (relative stereo): the Ratio in [2] is 154; in [3] it was 773; in [6], 5390; in [13] it was 1260. In addition, the IC50 in series [7] is 1 µM; in series [8] it was 10 µM; in series [11], 50.1 µM; in [12], 6.31 µM. Further, the 50% effective concentration (EC50) in series [1] was 0.00794 µM. Moreover, the Emax in series [1] is 80%.
`CN1C(=O)[C@@H](CN2CCCCC2)C[C@H]1c1ccccc1Cl`: in [1], the EC50 is 0.794 µM and the Emax worked out at 89%.
The like results for `Cc1ccc([C@@H]2C[C@H](CN3CCCCC3)C(=O)N2C)cc1` (relative stereo) were, in that order, 0.631 µM and 114%.
As to `CN1C(=O)[C@@H](CN2CCCCC2)C[C@H]1c1ccc(-c2ccccc2Cl)s1` (relative stereo), in series [2], the Ratio was found to be 26. In [1], the EC50 is 0.0316 µM and the maximal effect (Emax) worked out at 79%.
Consider `CN1C(=O)[C@@H](CN2CCCCC2)C[C@H]1C#Cc1ccc2c(ccn2C)c1` (relative stereo), for which the Ratio in series [2] is 111; in series [3] it was 431; in series [6], 3220; in series [13], 232. Also, the 50% inhibitory concentration (IC50) was 1 µM in series [7], 2 µM in series [8], 25.1 µM in series [11] and 3.98 µM in series [12]. Besides, the EC50 in [1] was 0.00794 µM. For the same molecule, the Emax in [1] was determined as 100%.
In the case of `COc1cccc([C@@H]2C[C@H](CN3CCCC3)C(=O)N2C)c1` (relative stereo), in [1], the EC50 was 7.94 µM and the Emax came to 80%.
The like results for `CN1C(=O)[C@@H](CN2CCCCC2)C[C@H]1c1ccc(C2CCCC2)cc1` (relative stereo) were, in that order, 0.316 µM and 28%.
The like results for `CN1C(=O)[C@@H](CN2CCCCC2)C[C@H]1c1ccc(-c2ccccc2)cc1` were, in that order, 1.26 µM and 61%.
